{"data": "Assay results collected from several papers", "target": "Calcium/calmodulin-dependent protein kinase type IV (CAMK4, Homo sapiens, UniProt Q16566)", "One construct used (Q16566 1-473)": "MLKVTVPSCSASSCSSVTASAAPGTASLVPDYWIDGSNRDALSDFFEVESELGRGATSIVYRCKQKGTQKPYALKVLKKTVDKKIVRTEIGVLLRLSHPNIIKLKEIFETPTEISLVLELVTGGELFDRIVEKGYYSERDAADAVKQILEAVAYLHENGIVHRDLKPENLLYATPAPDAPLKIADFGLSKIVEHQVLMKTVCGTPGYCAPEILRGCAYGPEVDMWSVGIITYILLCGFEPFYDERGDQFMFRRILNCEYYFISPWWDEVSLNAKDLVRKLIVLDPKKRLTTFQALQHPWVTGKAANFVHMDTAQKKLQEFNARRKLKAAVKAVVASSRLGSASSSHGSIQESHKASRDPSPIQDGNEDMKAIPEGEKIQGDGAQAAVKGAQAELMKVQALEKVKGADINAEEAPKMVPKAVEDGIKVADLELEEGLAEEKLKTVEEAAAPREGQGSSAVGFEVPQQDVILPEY", "note": "Protocols differ between the studies behind these lines."}
{"SMILES": "O=C1NC(=O)c2cc(Nc3ccc(F)cc3)c(Nc3ccc(F)cc3)cc21", "effect on": "cell-free assay", "tested at": "0.5 µM", "measurement": "remaining signal", "result": "98.7%"}
{"SMILES": "Cn1c2c(c3ccc(Cl)c(Cl)c31)C(C#N)C1(CCOCC1)NC2=O (stereo not drawn)", "effect on": "thermal stability", "method": "DSF", "tested at": "10 µM", "measurement": "ΔTm", "result": "0 °C"}
{"SMILES": "COc1ccc2c(c1)O[C@@H](c1ccc(OC)c(OC)c1)C[C@H]2NC(=O)C1(c2ccc3c(c2)OC(F)(F)O3)CC1", "effect on": "cell-free assay", "method": "competition with immobilised ligand", "tested at": "1 µM", "measurement": "remaining binding", "result": "89%"}
{"SMILES": "Nc1ncnc2occ(-c3ccc(NC(=O)Nc4cc(C(F)(F)F)ccc4F)cc3)c12", "effect on": "cell-free assay", "mode": "inhibitor", "tested at": "20 µM", "measurement": "remaining signal", "result": "1.5%"}
{"SMILES": "CCc1ccccc1C(=O)Nc1n[nH]c2c(C)c(F)c(C3C(C#N)=C(C)N(C)C(C)=C3C#N)cc12", "effect on": "cell-free assay", "method": "competition with immobilised ligand", "tested at": "1 µM", "measurement": "remaining binding", "result": "56%"}
{"SMILES": "Cc1ccc(Nc2nccc(N(C)c3ccc4c(C)n(C)nc4c3)n2)cc1S(N)(=O)=O", "effect on": "cell-free assay", "mode": "inhibitor", "tested at": "0.5 µM", "measurement": "remaining signal", "result": "95.9%"}
{"SMILES": "O=C(O)[C@H]1[C@H](Cn2nnc3ccccc3c2=O)CC[C@@H]1C(=O)c1ccc(OCCC2CCOCC2)cc1", "effect on": "cell-free assay", "method": "competition with immobilised ligand", "tested at": "1 µM", "measurement": "remaining binding", "result": "78%"}
{"SMILES": "CC(C)c1ccc(NC(=O)c2cccs2)c(-c2nc3ccccc3[nH]c2=O)c1", "effect on": "enzyme activity", "mode": "inhibitor", "tested at": "1 µM", "measurement": "activity vs control", "result": "116%"}
{"SMILES": "COc1cc(Cl)c(C(=O)N[C@@H](CN[C@H]2CC[C@@H](N)CC2)Cc2ccc(C#N)cc2)cc1-c1ccc(CN[C@H](C)c2ccc(C)cc2)o1", "effect on": "enzyme activity", "mode": "inhibitor", "tested at": "1 µM", "measurement": "remaining activity", "result": "92%"}
{"SMILES": "CCN(CC)CCNC(=O)c1c(C)[nH]c(/C=C2\\C(=O)Nc3ccc(F)cc32)c1C", "effect on": "enzyme activity", "mode": "inhibitor", "tested at": "0.3 µM", "measurement": "inhibition", "result": "22%"}
{"SMILES": "CNc1cccc2cc(C(=O)Nc3ccc(C(=O)O)cc3)c(=O)[nH]c12", "effect on": "enzyme activity", "mode": "inhibitor", "tested at": "10 µM", "measurement": "inhibition", "result": "11%"}
{"SMILES": "N#CC1c2c([nH]c3c(Cl)c(Cl)ccc23)C(=O)NC12CCCCC2 (racemic)", "effect on": "thermal stability", "method": "DSF", "tested at": "10 µM", "measurement": "ΔTm", "result": "0.6 °C"}
{"SMILES": "COc1cc2c(N3CCN(C(=O)Nc4ccc(OC(C)C)cc4)CC3)ncnc2cc1OCCCN1CCCCC1", "effect on": "cell-free assay", "tested at": "0.5 µM", "measurement": "remaining signal", "result": "99.3%"}
{"SMILES": "Cn1c2c(c3ccc(Cl)c(Cl)c31)C(C#N)C1(CCNCC1)NC2=O (racemic)", "effect on": "thermal stability", "method": "DSF", "tested at": "10 µM", "measurement": "ΔTm", "result": "-0.1 °C"}
{"SMILES": "CN([C@@H]1CCc2c(CC(=O)O)c3ccccc3n2C1)S(=O)(=O)c1ccc(F)cc1", "effect on": "cell-free assay", "method": "competition with immobilised ligand", "tested at": "1 µM", "measurement": "remaining binding", "result": "85%"}
{"SMILES": "CC/C(=N\\NC(=O)NCc1cccc(O)c1)c1ccc(O)c(C)c1O", "effect on": "enzyme activity", "mode": "inhibitor", "tested at": "0.1 µM", "measurement": "inhibition", "result": "1.3%"}
{"SMILES": "COc1cc2ncnc(Nc3ccc(Oc4ccccc4)cc3C)c2cc1OC", "effect on": "enzyme activity", "mode": "inhibitor", "tested at": "1 µM", "measurement": "inhibition", "result": "-20%"}
{"SMILES": "CCN(CC)c1ccc(C2=NNC(=O)CC2C)cc1[N+](=O)[O-] (stereo not drawn)", "effect on": "enzyme activity", "mode": "inhibitor", "tested at": "10 µM", "measurement": "remaining activity", "result": "102%"}
{"SMILES": "CNC(=O)c1cc(Oc2ccc(NC(=O)Nc3ccc(Cl)c(C(F)(F)F)c3)cc2)ccn1", "effect on": "enzyme activity", "mode": "inhibitor", "tested at": "0.3 µM", "measurement": "inhibition", "result": "-4%"}
{"SMILES": "N#CCCc1ccc2c(c1)-c1[nH]c3ccc([N+](=O)[O-])cc3c1CC(=O)N2", "effect on": "cell-free assay", "tested at": "0.5 µM", "measurement": "remaining signal", "result": "98.4%"}
{"SMILES": "Cc1nccc(COC(=O)N2C[C@@H]3[C@@H](CNC(=O)c4ccc5[nH]nnc5c4)[C@@H]3C2)n1", "effect on": "cell-free assay", "method": "competition with immobilised ligand", "tested at": "1 µM", "measurement": "remaining binding", "result": "95%"}
{"SMILES": "CC(C)(O)[C@H]1CC[C@H](Nc2ccc3ncc(-c4cccc(C(F)(F)F)c4)n3n2)CC1", "effect on": "enzyme activity", "mode": "inhibitor", "tested at": "1 µM", "measurement": "remaining activity", "result": "107%"}
{"SMILES": "Cn1c2c(c3ccc(Cl)c(Cl)c31)C(C#N)C(C)(C)NC2=O (stereo not drawn)", "effect on": "thermal stability", "method": "DSF", "tested at": "10 µM", "measurement": "ΔTm", "result": "0.1 °C"}
{"SMILES": "CN(C)C1CCN(CC#Cc2nn(C3CCCC3)c3nc(NCc4ccccc4)ncc23)C1 (stereo not drawn)", "effect on": "enzyme activity", "mode": "inhibitor", "method": "FRET", "tested at": "0.1 µM", "measurement": "inhibition", "result": "4%"}
{"SMILES": "CCN1CCC2(CC1)NC(=O)c1c(c3ccc(Cl)c(Cl)c3n1C)C2C#N (racemic)", "effect on": "thermal stability", "method": "DSF", "tested at": "10 µM", "measurement": "ΔTm", "result": "0.1 °C"}
{"SMILES": "COc1cccc(CNC(=O)c2nc3scc(COCc4ccc(C(=O)O)cc4)c3c(=O)[nH]2)c1", "effect on": "cell-free assay", "method": "competition with immobilised ligand", "tested at": "1 µM", "measurement": "remaining binding", "result": "100%"}
{"SMILES": "CC(C)(C)c1nc2c(s1)c1nc(N)ncc1c1ccc(NS(=O)(=O)c3c(F)cccc3F)c(F)c12", "effect on": "enzyme activity", "mode": "inhibitor", "method": "radiometric", "tested at": "1 µM", "measurement": "remaining activity", "result": "94%"}
{"SMILES": "CCC(=O)N[C@@H]1CC[C@H](C(=O)N(C)c2ccc(-c3nc4ccccc4o3)cc2)C1", "effect on": "cell-free assay", "method": "competition with immobilised ligand", "tested at": "1 µM", "measurement": "remaining binding", "result": "100%"}
{"SMILES": "Cc1ccc(NC(=O)c2ccc(C)c(C(F)(F)F)c2)cc1C#Cc1nn(C2CCC(O)CC2)c2ncnc(N)c12 (stereo not drawn)", "effect on": "cell-free assay", "tested at": "10 µM", "measurement": "remaining signal", "result": "93%"}
{"SMILES": "Cn1c2c(c3ccc(Cl)c(Cl)c31)C(C#N)C1(CCN(C(=O)OC(C)(C)C)CC1)NC2=O (racemic)", "effect on": "thermal stability", "method": "DSF", "tested at": "10 µM", "measurement": "ΔTm", "result": "-0.3 °C"}
{"SMILES": "O=S(=O)(NC1CCC(c2cc(F)ccc2F)(S(=O)(=O)c2ccc(Cl)cc2)CC1)C(F)(F)F (stereo not drawn)", "effect on": "cell-free assay", "method": "competition with immobilised ligand", "tested at": "1 µM", "measurement": "remaining binding", "result": "100%"}
{"SMILES": "Oc1cccc(-c2nc(N3CCOCC3)c3oc4ncccc4c3n2)c1", "effect on": "cell-free assay", "tested at": "0.5 µM", "measurement": "remaining signal", "result": "103%"}
{"SMILES": "O=C(Nc1cnn(-c2csc(C(=O)NC3COC3)c2)c1)Nc1c(F)cccc1Cl", "effect on": "enzyme activity", "mode": "inhibitor", "tested at": "5 µM", "measurement": "remaining activity", "result": "98.7%"}
